Legend:
Plasmodium falciparum = experiment: Antimalarial activity against Plasmodium falciparum D6 infected in RBC after 48 hrs by lactate dehydrogenase assay; assay type: functional; conditions: D6, 48 h
Procedure, shortened: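 Parasites grown in A+ human erythrocytes in RPMI 1640 with 10% A+ human serum, 25 mM HEPES, 27 mM bicarbonate, 60 µg/mL amikacin, 37 °C under 90% N2/5% O2/5% CO2. Infected cells exposed 48 h in microtiter wells, highest concentration 4.8 µg/mL. Growth read by Malstat reagent (parasite LDH) with nitro blue tetrazolium reduction, absorbance 630 nm.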

[1] = Cytotoxicity against human SK-MEL cells assessed as cell growth inhibition after 48 hrs by neutral red dye based assay; assay type: functional
Procedure, shortened: (§1)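 Cells kept in RPMI-1640 with 10% bovine serum and 60 µg/mL amikacin, 37 °C, 5% CO2. Seeded at 25,000 cells/well, left 24 h to adhere. Samples diluted in RPMI added, highest final concentration 10 µg/mL. Growth measured by neutral red uptake after 48 h exposure.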

[2] = Cytotoxicity against human SKOV3 cells assessed as cell growth inhibition after 48 hrs by neutral red dye based assay; assay type: functional; conditions: SK-OV-3, 48 h; procedure, shortened: as §1
[3] = Cytotoxicity against African green monkey Vero cells assessed as cell growth inhibition at 10 ug/ml after 48 hrs by neutral red dye based assay; assay type: toxicity; conditions: chlorocebus sabaeus; procedure, shortened: as §1
[4] = Inhibition of Candida albicans DNA topoisomerase 1 using pHOT1 as substrate after 30 mins by agarose gel electrophoresis
Procedure, shortened: (§2)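 Relaxation of supercoiled to relaxed DNA by TopoI measured with a commercial TopoI drug kit following kit protocol. IC50 calculated from dose-response curves of % inhibition versus concentration.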

DNA topoisomerase 1 = molecular target: T1, DNA topoisomerase 1 (Homo sapiens, UniProt P11387); experiment: Inhibition of human DNA topoisomerase 1 using pHOT1 as substrate after 30 mins by agarose gel electrophoresis; procedure, shortened: as §2
T1 sequence (P11387 whole entry): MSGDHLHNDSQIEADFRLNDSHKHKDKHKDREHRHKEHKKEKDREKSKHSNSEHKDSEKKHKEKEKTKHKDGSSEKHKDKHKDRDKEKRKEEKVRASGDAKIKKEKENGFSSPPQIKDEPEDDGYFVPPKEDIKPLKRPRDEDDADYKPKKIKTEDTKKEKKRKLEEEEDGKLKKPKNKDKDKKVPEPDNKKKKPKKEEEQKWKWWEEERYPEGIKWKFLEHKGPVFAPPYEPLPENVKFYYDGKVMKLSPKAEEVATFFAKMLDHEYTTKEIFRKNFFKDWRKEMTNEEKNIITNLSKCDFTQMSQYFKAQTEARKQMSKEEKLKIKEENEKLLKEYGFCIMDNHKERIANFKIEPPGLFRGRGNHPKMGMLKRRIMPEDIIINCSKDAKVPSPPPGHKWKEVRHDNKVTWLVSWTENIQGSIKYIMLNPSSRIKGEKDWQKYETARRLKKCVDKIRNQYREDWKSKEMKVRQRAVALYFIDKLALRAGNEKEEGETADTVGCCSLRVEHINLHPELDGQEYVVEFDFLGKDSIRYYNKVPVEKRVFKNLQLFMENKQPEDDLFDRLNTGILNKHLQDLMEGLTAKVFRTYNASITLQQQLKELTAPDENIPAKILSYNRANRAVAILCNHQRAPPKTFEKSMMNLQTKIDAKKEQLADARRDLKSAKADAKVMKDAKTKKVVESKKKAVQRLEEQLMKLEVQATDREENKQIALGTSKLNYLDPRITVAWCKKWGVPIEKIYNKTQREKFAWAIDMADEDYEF

[5] = Selectivity index, ratio of IC50 for human DNA topoisomerase 1 to IC50 for Candida albicans DNA topoisomerase 1
Cryptococcus neoformans = experiment: Antimicrobial activity against Cryptococcus neoformans ATCC 52657; assay type: functional
Procedure, shortened: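 Grown in mycophil broth 72 h, hemocytometer-counted, diluted to 200,000 CFU/mL. Exposed to diluted samples in 96-well plates, maximum final 50 µg/mL (DMSO up to 2.5%), incubated 30 °C. A630 readout. MIC is the lowest concentration inhibiting 80% of growth versus controls; IC50 read from concentration versus % growth graphs.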

[6] = Cytotoxicity against human KB cells assessed as cell growth inhibition after 48 hrs by neutral red dye based assay; assay type: functional; procedure, shortened: as §1
[7] = Cytotoxicity against human BT549 cells assessed as cell growth inhibition after 48 hrs by neutral red dye based assay; assay type: functional; conditions: BT-549, 48 h; procedure, shortened: as §1
Candida albicans = experiment: Antimicrobial activity against Candida albicans B311; assay type: functional
Procedure, shortened: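 Cultured in Sabouraud dextrose broth 24 h, counted by hemocytometer, diluted to 10,000 CFU/mL. Added to serially diluted samples in 96-well plates, top final concentration 50 µg/mL (≤2.5% DMSO), incubated 37 °C. Growth by A630. MIC is the lowest concentration giving 80% inhibition against controls; IC50 from concentration versus % growth plots.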

[8] = tested on: Mycobacterium intracellulare; experiment: Antimicrobial activity against Mycobacterium intracellulare ATCC 23068; assay type: functional
Procedure, shortened: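 Mycobacterium grown 72 h in Middlebrook medium with OADC supplement, diluted 1:30 in broth. Incubated at 37 °C with diluted samples in 96-well plates, highest final 50 µg/mL, DMSO at most 2.5%. Absorbance at 630 nm. MIC = lowest concentration with 80% growth inhibition relative to controls; IC50 from concentration versus % growth plots.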

Row | SMILES | IC50 (Plasmodium falciparum) [mg/L] | IC50 [1] [mg/L] | IC50 [2] [mg/L] | Activity [3] | IC50 [4] [mg/L] | IC50 (DNA topoisomerase 1) [µM] | Ratio IC50 [5] | IC50 (Cryptococcus neoformans) [mg/L] | MIC80 (Cryptococcus neoformans) [mg/L] | IC50 [6] [mg/L] | IC50 [7] [mg/L] | IC50 (Candida albicans) [mg/L] | MIC80 (Candida albicans) [mg/L] | MIC80 [8] [mg/L]
1 | CCOC(=O)C[n+]1ccc2c3c(nc4ccccc42)-c2ccccc2-c31.[Br-] | 0.56 | > 10 | 5.9 | Non-Toxic | 2.3 | 5.7 | 0.96 | – | – | – | – | – | – | –
2 | Cc1cc(C)cc(CS(=O)(=O)[O-])c1.N[n+]1ccc2ccnc3c2c1-c1ccccc1-3 | 3.2 | > 10 | – | Non-Toxic | 7.5 | 35.8 | 0.5 | 19.7 | 50 | – | – | – | – | –
3 | O=C(C[n+]1ccc2ccnc3c2c1-c1ccccc1-3)c1ccccc1.[Br-] | 0.17 | – | 6 | Non-Toxic | 50 | 136 | 0.91 | 6.18 | 25 | > 10 | > 10 | – | – | –
4 | Fc1ccc2c(c1)-c1c3c-2nccc3cc[n+]1Cc1ccccc1.[Br-] | 0.033 | 5.6 | 0.53 | Non-Toxic | – | – | – | 0.52 | 0.78 | 1.3 | 2.5 | 1.5 | 3.12 | 50
5 | Fc1ccc(C[n+]2ccc3ccnc4c3c2-c2ccccc2-4)c(F)c1.[Br-] | 0.015 | 6.2 | 2.8 | Non-Toxic | 32 | 109 | 0.71 | 0.58 | 1.56 | – | – | 5.33 | 6.25 | –
6 | COc1ccc2c(c1)-c1c3c-2nccc3cc[n+]1Cc1ccccc1.[Br-] | 0.032 | 1.5 | 0.15 | Non-Toxic | 5.75 | 12.3 | 1.15 | 0.7 | 1.56 | 0.2 | 1.1 | 16.7 | 25 | 50
7 | Clc1cccc(C[n+]2ccc3ccnc4c3c2-c2ccccc2-4)c1.[Br-] | 0.0042 | 1.15 | 0.055 | Non-Toxic | 21 | 53.7 | 0.95 | 0.18 | 0.78 | 0.68 | 1.6 | 3 | 6.25 | 50
8 | [Br-].c1ccc(C[n+]2ccc3ccnc4c3c2-c2ccccc2-4)cc1 | 0.0225 | 5.4 | 1.5 | Non-Toxic | 19 | 101 | 0.5 | 0.43 | 1.56 | – | – | 4.17 | 6.25 | –
9 | O=[N+]([O-])c1ccc(C[n+]2ccc3ccnc4c3c2-c2ccccc2-4)cc1.[Br-] | 0.035 | 4.9 | 0.62 | Non-Toxic | 18 | 50 | 0.86 | 1.19 | 6.25 | 1.8 | 4 | – | – | 50
10 | [Br-].c1ccc(C[n+]2ccc3c4c(nc5cc6c(cc53)OCO6)-c3ccccc3-c42)cc1 | 0.0094 | 0.55 | 0.6 | Non-Toxic | 0.52 | 1.11 | 1 | 0.57 | 3.12 | 1 | 1.3 | 5.17 | 12.5 | –

Source: ChEMBL document CHEMBL3865847, “The synthesis and biological evaluation of alkyl and benzyl naphthyridinium analogs of eupolauridine as potential antimicrobial and cytotoxic agents” (Bioorg Med Chem, 2016)
